Source: ChEMBL document CHEMBL1681680, “Synthesis of chroman aldehydes that inhibit HIV” (Bioorg Med Chem Lett, 2011)

How the values were obtained:
[1] = test system: Human immunodeficiency virus 1; assay: Antiviral activity against HIV1 NL4-3 infected in human HeLa37 cells assessed as inhibition of viral infectivity after 40 hrs by single round infectivity assay; assay type: functional, organism-based; details: Human immunodeficiency virus 1, NL4-3, HeLa37, 40 h
Outline: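 HIV-1 NL4-3 and compound mixed, then added to HeLa37 cells (5×10^4 cells/well) at MOI ~0.005. Infection maintained 40 h. Cells fixed in 75% acetone/25% water and immunostained with human anti-HIV antisera. HIV antigen-positive cells counted and normalized to controls at the same DMSO level (DMSO ≤0.5%). IC50 and IC90 taken from dose-response curves. Triplicates, three independent experiments.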

[2] = Cytotoxicity against human HeLa37 cells assessed as cell viability by ATPLite assay; assay type: functional; details: for CC50: Homo sapiens, HeLa37, read-out: LC50 (the source's name)
Outline: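 HeLa37 cells plated and dosed as in the infectivity assay, compounds up to 100 μg/mL, DMSO ≤0.5%. A separate DMSO dose-response (0.05–0.5%) was run, and its effect on viability was subtracted. LC50 and LC90 taken from dose-response. Triplicates, three independent experiments.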

With `CC(=O)c1c(O)c(C=O)c2c(c1O)CCC(C)(C)O2` the IC50 [1] was 30.2 µM, the IC90 [1] was 85 µM and the LC90 [2] was 258 µM. It also gave a CC50 [2] of 145 µM.
For `CC(=O)c1c(O)c2c(c(C(C)=O)c1O)OC(C)(C)CC2`, the IC50 [1] was > 100 µM, the IC90 [1] was > 100 µM and the CC50 [2] was > 100 µM.
For `CC(=O)c1c(O)c(C=O)c(O)c2c1OC(C)(C)CC2`, the IC50 [1] was 39.8 µM, the IC90 [1] was 85.6 µM and the CC50 [2] was > 100 µM.
In the case of `CC1(C)CCc2c(O)c(C=O)c(O)c(C=O)c2O1`, the IC50 [1] is reported as 77.3 µM, the IC90 [1] is reported as > 100 µM and the CC50 [2] is reported as > 100 µM.
In the case of `COc1c(C=O)c(OC)c(C(C)=O)c2c1CCC(C)(C)O2`, the IC50 [1] is reported as 55.3 µM, the IC90 [1] is reported as > 100 µM and the CC50 [2] is reported as > 100 µM.
With `CC(=O)c1c(O)c(C=O)c2c(c1O)C=CC(C)(C)O2` the IC50 [1] was 34.6 µM, the IC90 [1] was 98.2 µM and the CC50 [2] was > 100 µM.
`CC1(C)CCc2c(O)c(C(=O)CC(=O)c3ccccc3)c(O)c(C=O)c2O1` showed an IC50 [1] of 40.7 µM, an IC90 [1] of 86.6 µM and a CC50 [2] of 84.2 µM.
